In ChEMBL document CHEMBL4118251 (J Med Chem, 2018):
Peptide text beside a SMILES is read from it.

Tests used:
[1] = target: T1, Gastric inhibitory polypeptide receptor (Homo sapiens, UniProt P48546); assay: Agonist activity at human GIP receptor expressed in HEK293 cells assessed as cAMP accumulation after 30 mins by HTRF assay; type: functional, cell-based
T1 sequence (P48546 whole entry): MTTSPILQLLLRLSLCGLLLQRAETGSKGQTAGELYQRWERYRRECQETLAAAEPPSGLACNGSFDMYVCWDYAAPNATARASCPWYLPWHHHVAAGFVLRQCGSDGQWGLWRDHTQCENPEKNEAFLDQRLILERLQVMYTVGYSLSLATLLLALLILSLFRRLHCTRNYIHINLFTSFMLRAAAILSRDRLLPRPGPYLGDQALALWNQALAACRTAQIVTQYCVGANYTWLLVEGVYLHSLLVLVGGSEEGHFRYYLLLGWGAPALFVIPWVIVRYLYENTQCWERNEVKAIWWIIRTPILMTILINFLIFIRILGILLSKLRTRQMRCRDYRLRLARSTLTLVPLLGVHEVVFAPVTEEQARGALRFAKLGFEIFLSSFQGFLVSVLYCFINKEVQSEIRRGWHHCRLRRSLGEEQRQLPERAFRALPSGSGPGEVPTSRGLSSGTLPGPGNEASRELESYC

[2] = target: T2, Glucagon-like peptide 1 receptor (Homo sapiens, UniProt P43220); assay: Displacement of [125I]GLP-1 from human GLP1R expressed in HEK293 cell membranes after 180 mins by microbeta counting method
In short: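 Membranes from HEK-293 cells expressing human GLP-1 receptor (1 μg protein/well) were coated on WGA SPA beads. […] The buffer was HEPES pH 7.4 with EDTA, NaCl, MgCl2, CaCl2, protease inhibitors and 0.1% BSA. Plates were read after a 180 min delay.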

[3] = target: T2, Glucagon-like peptide 1 receptor; assay: Agonist activity at human GLP1R expressed in HEK293 cells assessed as cAMP accumulation after 30 mins by HTRF assay; type: functional, cell-based
Glucagon receptor = Glucagon receptor (Homo sapiens, UniProt P47871); assay: Agonist activity at human glucagon receptor expressed in HEK293 cells assessed as cAMP accumulation after 30 mins by HTRF assay; type: functional, cell-based
Homo sapiens [4] = species: Homo sapiens; assay: Selectivity ratio of EC50 for human glucagon receptor expressed in HEK293 cells to EC50 for human GLP1R expressed in HEK293 cells; type: cell-based
In short: (§1)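 HEK293 lines stably expressing human or monkey receptor were detached with accutase. Cells were resuspended at 400 000 cells/mL in HBSS/20 mM HEPES/0.1% BSA/2 mM IBMX and exposed to peptide for 30 min at room temperature. cAMP was read by HTRF (665/620 nm) after 1 h lysis.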

Homo sapiens [5] = species: Homo sapiens; assay: Selectivity ratio of EC50 for human GIP receptor expressed in HEK293 cells to EC50 for human GLP1R expressed in HEK293 cells; type: cell-based; in short: as §1
[6] = Solubility in pH 4.5 acetate buffer at 10 mg/ml after 2 hrs by UPLC-UV analysis; type: physicochemical
In short: (§2)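 Buffers were 100 mM sodium acetate pH 4.5 or 100 mM sodium phosphate pH 7.4, with or without 0.5% phenol. Solid peptide was dispersed at 10 mg/mL, with content corrected by UPLC-MS and ion chromatography, and gently agitated for 2 h. After centrifugation (15 min, 3000 rcf), the supernatant was diluted 1:10 and quantified by UPLC-UV against a DMSO standard curve.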

[7] = Solubility in pH 4.5 acetate buffer at 10 mg/ml after 2 hrs in presence of 0.5% phenol by UPLC-UV analysis; type: physicochemical; in short: as §2
[8] = Solubility in pH 4.5 phosphate buffer at 10 mg/ml after 2 hrs in presence of 0.5% phenol by UPLC-UV analysis; type: physicochemical
[9] = Solubility in pH 4.5 acetate buffer at 10 mg/ml after 2 hrs by UPLC-UV analysis

T2 sequence (P43220 whole entry): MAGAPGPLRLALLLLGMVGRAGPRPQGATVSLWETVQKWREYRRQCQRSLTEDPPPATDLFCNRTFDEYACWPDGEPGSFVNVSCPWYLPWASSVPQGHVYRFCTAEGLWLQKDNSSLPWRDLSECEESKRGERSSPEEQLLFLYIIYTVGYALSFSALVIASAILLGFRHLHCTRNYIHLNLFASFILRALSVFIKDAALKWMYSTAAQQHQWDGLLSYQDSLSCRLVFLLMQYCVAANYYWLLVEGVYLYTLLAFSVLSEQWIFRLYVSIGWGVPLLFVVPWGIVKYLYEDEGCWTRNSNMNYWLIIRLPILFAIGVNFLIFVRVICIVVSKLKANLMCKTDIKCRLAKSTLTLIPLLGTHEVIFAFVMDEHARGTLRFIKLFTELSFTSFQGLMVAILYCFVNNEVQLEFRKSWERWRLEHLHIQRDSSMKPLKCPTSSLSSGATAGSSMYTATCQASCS
Sequence of Glucagon receptor (P47871 whole entry): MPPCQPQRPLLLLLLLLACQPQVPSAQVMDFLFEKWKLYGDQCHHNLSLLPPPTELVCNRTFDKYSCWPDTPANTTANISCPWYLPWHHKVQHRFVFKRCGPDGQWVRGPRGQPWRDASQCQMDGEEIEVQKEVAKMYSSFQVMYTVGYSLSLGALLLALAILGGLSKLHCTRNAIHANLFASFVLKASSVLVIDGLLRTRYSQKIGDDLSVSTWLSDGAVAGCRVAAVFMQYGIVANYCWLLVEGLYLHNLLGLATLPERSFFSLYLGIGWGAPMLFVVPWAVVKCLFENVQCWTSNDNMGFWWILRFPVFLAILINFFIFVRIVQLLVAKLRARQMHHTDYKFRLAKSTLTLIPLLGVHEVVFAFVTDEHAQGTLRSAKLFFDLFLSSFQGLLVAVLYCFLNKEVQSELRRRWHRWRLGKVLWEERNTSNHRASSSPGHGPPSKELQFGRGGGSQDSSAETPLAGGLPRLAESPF

| Structure (SMILES) | EC50 [1] [nM] | IC50 [2] [nM] | EC50 [3] [nM] | EC50 (Glucagon receptor) [nM] | Ratio EC50 (Homo sapiens [4]) | Ratio EC50 (Homo sapiens [5]) | solubility at 2 h [6] [µg/mL] | solubility at 2 h [7] [µg/mL] | solubility at 2 h [8] [µg/mL] | solubility at 2 h [9] [µg/mL] |
| --- | --- | --- | --- | --- | --- | --- | --- | --- | --- | --- |
| CC[C@H](C)[C@H](NC(=O)[C@H](Cc1ccccc1)NC(=O)[C@H](CC(C)C)NC(=O)[C@H](CCCCN)NC(=O)[C@H](C)NC(=O)[C@H](CS)NC(=O)[C@H](CCC(N)=O)NC(=O)[C@H](CCC(=O)O)NC(=O)[C@H](CC(=O)O)NC(=O)[C@H](CC(C)C)NC(=O)[C@H](CCC(N)=O)NC(=O)[C@H](CCCCN)NC(=O)[C@H](CO)NC(=O)[C@H](CC(C)C)NC(=O)[C@@H](N)CC(=O)O)C(=O)N[C@@H](CCC(=O)O)C(=O)N[C@@H](Cc1c[nH]c2ccccc12)C(=O)N[C@@H](CC(C)C)C(=O)N[C@@H](C)C(=O)N[C@@H](C)C(=O)NCC(=O)NCC(=O)N1CCC[C@H]1C(=O)N[C@@H](CO)C(=O)N[C@@H](CO)C(=O)NCC(=O)N[C@@H](C)C(=O)N1CCC[C@H]1C(=O)N1CCC[C@H]1C(=O)N1CCC[C@H]1C(=O)N[C@@H](CS)C(N)=O (H-DLSKQLDEQCAKLFIEWLAAGGPSSGAPPPC-NH2) | > 100000 | 1130 |  |  |  |  |  |  |  |  |
| CCCCCCCCCCCCCCCCCCC(=O)N[C@@H](CCC(=O)NCCCC[C@H](NC(=O)[C@H](CCC(N)=O)NC(=O)[C@H](CCCCN)NC(=O)[C@H](CO)NC(=O)[C@H](CC(C)C)NC(=O)[C@H](CC(=O)O)NC(=O)[C@H](CO)NC(=O)[C@@H](NC(=O)[C@H](Cc1ccccc1)NC(=O)[C@@H](NC(=O)CNC(=O)[C@H](CCC(N)=O)NC(=O)C(C)(C)NC(=O)[C@@H](N)Cc1cnc[nH]1)[C@@H](C)O)[C@@H](C)O)C(=O)N[C@@H](CC(=O)O)C(=O)N[C@@H](CCC(=O)O)C(=O)N[C@@H](CCC(N)=O)C(=O)N[C@@H](CCCNC(=N)N)C(=O)N[C@@H](C)C(=O)N[C@@H](CCCCN)C(=O)N[C@@H](CC(C)C)C(=O)N[C@@H](Cc1ccccc1)C(=O)N[C@H](C(=O)N[C@@H](CCC(=O)O)C(=O)N[C@@H](Cc1c[nH]c2ccccc12)C(=O)N[C@@H](CC(C)C)C(=O)NC(C)(C)C(=O)N[C@@H](C)C(=O)NCC(=O)NCC(=O)N1CCC[C@H]1C(=O)N[C@@H](CO)C(=O)N[C@@H](CO)C(=O)NCC(=O)N[C@@H](C)C(=O)N1CCC[C@H]1C(=O)N1CCC[C@H]1C(=O)N1CCC[C@H]1C(=O)N[C@@H](CO)C(N)=O)[C@@H](C)CC)C(=O)O | 0.102 |  | 0.0014 | 0.0067 | 5 | 73 |  |  |  |  |
| CC[C@H](C)[C@H](NC(=O)[C@H](Cc1ccccc1)NC(=O)[C@H](CC(C)C)NC(=O)[C@H](CCCCN)NC(=O)[C@H](C)NC(=O)[C@H](CCCNC(=N)N)NC(=O)[C@H](CCC(N)=O)NC(=O)[C@H](CCC(=O)O)NC(=O)[C@H](CC(=O)O)NC(=O)[C@H](CC(C)C)NC(=O)[C@H](CCC(N)=O)NC(=O)[C@H](CCCCN)NC(=O)[C@H](CO)NC(=O)[C@H](CC(C)C)NC(=O)[C@H](CC(=O)O)NC(=O)[C@H](CO)NC(=O)[C@@H](NC(=O)[C@H](Cc1ccccc1)NC(=O)[C@@H](NC(=O)CNC(=O)[C@H](CCC(N)=O)NC(=O)C(C)(C)NC(=O)[C@@H](N)Cc1cnc[nH]1)[C@@H](C)O)[C@@H](C)O)C(=O)N[C@@H](CCC(=O)O)C(=O)N[C@@H](Cc1c[nH]c2ccccc12)C(=O)N[C@@H](CC(C)C)C(=O)NC(C)(C)C(=O)N[C@@H](C)C(=O)NCC(=O)NCC(=O)N1CCC[C@H]1C(=O)N[C@@H](CO)C(=O)N[C@@H](CO)C(=O)NCC(=O)N[C@@H](C)C(=O)N1CCC[C@H]1C(=O)N1CCC[C@H]1C(=O)N1CCC[C@H]1C(=O)N[C@@H](CO)C(N)=O |  | 26 |  |  |  |  |  |  |  |  |
| CCCCCCCCCCCCCCCCC(=O)N[C@@H](CCC(=O)N[C@@H](CCC(=O)NCCCC[C@H](NC(=O)[C@H](CCC(N)=O)NC(=O)[C@H](CCCCN)NC(=O)[C@H](CO)NC(=O)[C@H](CC(C)C)NC(=O)[C@H](CC(=O)O)NC(=O)[C@H](CO)NC(=O)[C@@H](NC(=O)[C@H](Cc1ccccc1)NC(=O)[C@@H](NC(=O)CNC(=O)[C@H](CCC(N)=O)NC(=O)C(C)(C)NC(=O)[C@@H](N)Cc1cnc[nH]1)[C@@H](C)O)[C@@H](C)O)C(=O)N[C@@H](CC(=O)O)C(=O)N[C@@H](CCC(=O)O)C(=O)N[C@@H](CCC(N)=O)C(=O)N[C@@H](CCCNC(=N)N)C(=O)N[C@@H](C)C(=O)N[C@@H](CCCCN)C(=O)N[C@@H](CC(C)C)C(=O)N[C@@H](Cc1ccccc1)C(=O)N[C@H](C(=O)N[C@@H](CCC(=O)O)C(=O)N[C@@H](Cc1c[nH]c2ccccc12)C(=O)N[C@@H](CC(C)C)C(=O)NC(C)(C)C(=O)N[C@@H](C)C(=O)NCC(=O)NCC(=O)N1CCC[C@H]1C(=O)N[C@@H](CO)C(=O)N[C@@H](CO)C(=O)NCC(=O)N[C@@H](C)C(=O)N1CCC[C@H]1C(=O)N1CCC[C@H]1C(=O)N1CCC[C@H]1C(=O)N[C@@H](CO)C(N)=O)[C@@H](C)CC)C(=O)O)C(=O)O | 2.03 |  | 0.0022 | 0.0276 | 13 |  | ≥ 10000 | 1200 | ≥ 10000 | ≥ 10000 |
